Source: PubChem
Vif inh – inhibitors of HIV Vif | HEK293T cells, Vif self-association by quenched fluorescence, imaging, 24 h | hit rate 0.35% among 340,000 | inhibition, % at 7.49 µM | AID 602346; in the data active means inhibition above about 50%, passing the limit was not always enough; inconclusive means no clear call, values can overlap the other calls; inactive means below about 31%
V-ATPase pHluor – yeast V-ATPase proton transport regulation by pHLuorin; response, % at 10 µM; hit rate 0.37% among 350,000; S. cerevisiae, pHLuorin cytosolic pH fluorescence; in the data active means response mostly above about 7.3%, no sharp cut-off; inactive means mostly below about 5.4%; further: actives read high
SR-BI HDL uptake – inhibitors of mouse SR-BI mediated HDL lipid uptake; inhibition, % at 12.5 µM; Q61009; AID 488896; hit rate 0.96% among 320,000; ldlA[mSR-BI] CHO cells, DiI-HDL uptake fluorescence, 3 h;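 active means mean replicate inhibition of at least 70% and a set share of replicates each scoring 70 or more; inconclusive means meets just one of the two criteria; inactive means fails both criteria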;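 further: 0% = median of neutral control wells and 100% = median of positive control wells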
NTR1 ag – agonists of human neurotensin receptor NTR1; P30989; NTR1-U2OS beta-arrestin-GFP spot imaging, agonist mode; activation, % at 20 µM; hit rate 0.17% among 330,000; AID 493036;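 active means activation at or above 40% of the spot to cytoplasm intensity ratio, with at least 20 cells analyzed; inconclusive means wells under 20 cells, flagged as cytotoxic or low count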;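 further: 0% = DMSO without peptide and 100% = 100 nM NTR1 peptide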
Target sequence (P30989 whole entry, looked up): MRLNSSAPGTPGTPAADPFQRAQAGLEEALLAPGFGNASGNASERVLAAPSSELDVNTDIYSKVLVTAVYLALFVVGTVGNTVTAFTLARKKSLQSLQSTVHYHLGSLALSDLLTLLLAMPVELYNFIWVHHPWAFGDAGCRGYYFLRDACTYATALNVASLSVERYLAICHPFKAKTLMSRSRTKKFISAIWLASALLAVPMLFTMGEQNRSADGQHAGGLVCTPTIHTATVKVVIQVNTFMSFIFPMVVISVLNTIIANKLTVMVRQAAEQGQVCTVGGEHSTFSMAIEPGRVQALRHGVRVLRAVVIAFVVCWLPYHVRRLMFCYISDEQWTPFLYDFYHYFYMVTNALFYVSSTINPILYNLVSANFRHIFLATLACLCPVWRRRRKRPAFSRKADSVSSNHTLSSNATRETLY
CaV13 ICDI inh – Primary screen for inhibitors of IQ motif and Ca2+-dependent inactivation inhibitor domain binding in CACNA1D, Förster resonance energy transfer in living cells, … | HEK cells, CFP/YFP FRET ICDI-IQ, plate reader, 10 min; percent FRET-ratio fall versus neutral wells | inhibition, % at 12.3 µM | hit rate 0.098% among 340,000 | AID 743397;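 active means mean replicate inhibition of at least 30% and at least 1% of replicates passing that level; inconclusive means only one of the two criteria is met; inactive means neither criterion is met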;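 further: 0% = median of the neutral control wells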
SR-BI uptake up – SR-BI HDL lipid transfer activation; CHO ldlA[mSR-BI] cells, DiI-HDL uptake fluorescence, 3 h; 100 = double the neutral-control signal; activation, % at 12.5 µM; hit rate 0.096% among 320,000; AID 504775;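 active means mean replicate activation of at least 60% and every replicate at or above 60%; inconclusive means mean or all-replicate condition met, but not both; inactive means mean below 60% and not all replicates reaching 60%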;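 further: 0% = median plate neutral-control signal and 100% = twice that signal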
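Assay system: LDL receptor-deficient CHO ldlA cells overexpressing murine SR-BI / Medium: BSA-supplemented, HEPES-buffered Ham's F12, pH 7.4 / Probe or stimulus: DiI-labelled HDL at 10 µg/mL final / Timing: compound with DiI-HDL co-incubation, 3 h at 37 °C / Technique: bottom-read cell fluorescence after medium removal, ex 550/em 595 nm / Measure: HDL uptake via cellular fluorescence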
DiI quench – DiI fluorescence quenching in cell-free counter-screen | cell-free DiI-HDL fluorescence quenching, 30 min | hit rate 20% among 470 | AC50, µM (highest dose often 35 µM), without a hit: top-dose activity change, negative = quenching | shares compounds with SR-BI HDL uptake;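 active means quenching, a falling signal, with AC50 below a set limit tied to the top valid dose, actives reach about 32 µM in these data; inconclusive means no clear call, values can overlap the other calls; inactive means rising signal, and the rest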
* hit, by the source's call. Most compounds without a hit are left out; they make up all but 1.7% or so of the library.

For CN1CCC2CC1c1cc(-c3ccc(C(F)(F)F)cc3)ccc12 (stereo not given) the results were V-ATPase pHluor 1, SR-BI HDL uptake -12, CaV13 ICDI inh -4, SR-BI uptake up 12 and DiI quench -5%.
For Cc1ccc(S(=O)(=O)CCC(=O)OCC(=O)N2CCN(c3ccccc3)CC2)cc1 the results were Vif inh 0, V-ATPase pHluor 0, SR-BI HDL uptake 2, NTR1 ag 0, CaV13 ICDI inh -5 and SR-BI uptake up -2.
Screening COc1cccc(C2=NOC(C(=O)N3CCN(c4ccccc4)CC3)C2)c1OC (stereo not given) returned Vif inh 1, V-ATPase pHluor -1, SR-BI HDL uptake 53, NTR1 ag 2, CaV13 ICDI inh -4 and SR-BI uptake up -53.
`COc1ccc(COC(=O)c2ccc(Br)c(S(=O)(=O)N3CCOCC3)c2)cc1F` gave Vif inh -10, V-ATPase pHluor -8, SR-BI HDL uptake 74*, NTR1 ag 2, CaV13 ICDI inh -6, SR-BI uptake up -74 and DiI quench 2%.
`CCOC(=O)N1CCN(CC(O)COC2CC(C)CCC2C(C)C)CC1` (stereo not given) gave Vif inh -8, V-ATPase pHluor 2, SR-BI HDL uptake 78*, NTR1 ag -2, CaV13 ICDI inh -5, SR-BI uptake up -78 and DiI quench -4%.
For Cc1ccc(-n2nc(C)c3c(C(=O)OCC(=O)N(C)C4CCS(=O)(=O)C4)cc(-c4ccccc4)nc32)cc1 (stereo not given) the results were Vif inh -1, V-ATPase pHluor -1, SR-BI HDL uptake inconclusive, NTR1 ag 0, CaV13 ICDI inh -6, SR-BI uptake up -70 and DiI quench inconclusive.
`COc1ccc(C(=O)Nc2ccc(N3CCCC3)cc2)cc1OC` gave Vif inh -2, V-ATPase pHluor -1, SR-BI HDL uptake 74*, NTR1 ag 1, CaV13 ICDI inh -9 and SR-BI uptake up -74.
Screening CN(C(=O)c1ccc(Br)o1)C1CCS(=O)(=O)C1 (stereo not given) returned Vif inh 3, V-ATPase pHluor -2, NTR1 ag -2 and CaV13 ICDI inh -4.
For CN(C)c1ccc(/C=C2\Oc3ccc(C#Cc4cccc(N)c4)cc3C2=O)cc1 the results were Vif inh 63*, V-ATPase pHluor -9, SR-BI HDL uptake inconclusive, NTR1 ag -4, SR-BI uptake up -70 and DiI quench -14%.
COc1ccc(C2C(C#N)=C(N)N(c3ccccc3C#N)C3=C2C(=O)CCC3)cc1CN1CCCC1 (stereo not given) was read as Vif inh 8, V-ATPase pHluor 2, SR-BI HDL uptake 3, NTR1 ag 1, CaV13 ICDI inh -3, SR-BI uptake up -3 and DiI quench -4%.
CC(C)CN(C(=O)COC(=O)C12CC3CC(CC(O)(C3)C1)C2)C1CCS(=O)(=O)C1 (stereo not given) was read as Vif inh 0, V-ATPase pHluor 5, SR-BI HDL uptake 9, NTR1 ag 3, SR-BI uptake up -9 and DiI quench -6%.
`O=C(NC1CCCC1)C(c1c[nH]c2ccccc12)N(C(=O)Cn1nnc(-c2ccc(Cl)cc2)n1)c1ccccc1` (stereo not given) gave Vif inh -1, V-ATPase pHluor -2, SR-BI HDL uptake -6, NTR1 ag 2, CaV13 ICDI inh -4, SR-BI uptake up 6 and DiI quench -1%.
COc1ccc(C2/C=C\CN(S(=O)(=O)/C=C/c3ccccc3)CC(=O)N2Cc2ccc(F)cc2)cc1 (stereo not given) was read as Vif inh 12, V-ATPase pHluor 1, SR-BI HDL uptake 50, NTR1 ag 4, CaV13 ICDI inh -11 and SR-BI uptake up -50.
`CCOc1ccc(NC(=O)CN2CCN(CC(=O)Nc3ccc(C(=O)OC)cc3)CC2)cc1` gave Vif inh 3, V-ATPase pHluor -3, SR-BI HDL uptake 81*, NTR1 ag 0, CaV13 ICDI inh 0, SR-BI uptake up -81 and DiI quench -1%.
For Cc1ccccc1CN1CCN(C(=O)c2ccc(S(=O)(=O)NCc3ccco3)cc2)CC1 the results were Vif inh 26, V-ATPase pHluor -1, SR-BI HDL uptake 64, NTR1 ag 3, CaV13 ICDI inh -15, SR-BI uptake up -64 and DiI quench -2%.
Screening CSc1nnc2ccc(-c3ccccn3)nn12 returned Vif inh 3, V-ATPase pHluor 8, NTR1 ag 0 and CaV13 ICDI inh -4.
Cc1cccc(NC(=O)C2(C)CC3c4ccccc4C2c2ccccc23)c1C (stereo not given) was read as Vif inh 1, V-ATPase pHluor -2, SR-BI HDL uptake 8, NTR1 ag 5, CaV13 ICDI inh -7, SR-BI uptake up -8 and DiI quench 2%.
`COc1cc(C(=O)NCCOc2ccc(Cl)cc2)ccc1OCc1c(C)noc1C` gave Vif inh 14, V-ATPase pHluor -3, SR-BI HDL uptake 84*, NTR1 ag 4, CaV13 ICDI inh -5 and SR-BI uptake up -84.
COC(=O)c1cc2c(ccn2-c2ccc(F)cc2)n1Cc1ccc(C#N)cc1 was read as Vif inh -2, V-ATPase pHluor 2, SR-BI HDL uptake 78*, NTR1 ag 3, CaV13 ICDI inh -5, SR-BI uptake up -78 and DiI quench 2%.
For O=C(N[C@@H]1C/C=C\C[C@H](CC(=O)N(CCO)Cc2ccccc2)C(=O)NC[C@@H](c2ccccc2)OC1=O)OCC1c2ccccc2-c2ccccc21 the results were Vif inh -1, V-ATPase pHluor 2, SR-BI HDL uptake 85*, NTR1 ag 6, CaV13 ICDI inh -4, SR-BI uptake up -85 and DiI quench 1%.
Cc1ccc(N(CCC#N)C(=O)COC(=O)C2=COCCO2)cc1 was read as Vif inh 2, V-ATPase pHluor 2, SR-BI HDL uptake -10, NTR1 ag -1, CaV13 ICDI inh -2 and SR-BI uptake up 10.
Brc1ccc(C2=Nn3c(Cn4nnc5ccccc54)nnc3SC2)cc1 was read as Vif inh 4, V-ATPase pHluor 2, NTR1 ag 0 and CaV13 ICDI inh 8.
`Cc1cccc(NC(=O)CSc2nnc3ccc(-c4cccnc4)nn23)c1` gave Vif inh 5, V-ATPase pHluor 2 and CaV13 ICDI inh 17.
Screening Cc1cc(=O)oc2cc(OCC(=O)N3CCN(C(=O)C4COc5ccccc5O4)CC3)c(Cl)cc12 (stereo not given) returned Vif inh -6, V-ATPase pHluor 2, SR-BI HDL uptake 80*, NTR1 ag 2, CaV13 ICDI inh -5, SR-BI uptake up -80 and DiI quench -5%.
